Source: ChEMBL document CHEMBL4842325, “Lanosterol 14α-demethylase (CYP51)/histone deacetylase (HDAC) dual inhibitors for treatment of Candida tropicalis and Cryptococcus neoformans infections” (Eur J Med Chem, 2021)
≈ marks a conversion by molar mass, not a printed value. Calls of active or inactive are those of the source. The rule behind the calls is not given here.

Assays:
Candida albicans [1] = test: microbe, parasite or virus in culture; format: functional; details: 7781
Cryptococcus neoformans [2] = test: Downregulation of CAP59 gene expression in Cryptococcus neoformans H99 at 2 ug/ml measured after 24 hrs by qRT-PCR analysis; format: functional; details: dose 2.0 µg/ml
In short: (§1)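 Exponential-phase C. neoformans H99 inoculated into 50 mL YPD with compound. Incubated 35 °C for 24 h, then cultures ground in liquid nitrogen for RNA isolation. Transcript levels of capsule-associated genes quantified by RT-qPCR. Three independent experiments, mean ± SD, t-test.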

Cryptococcus neoformans [3] = test: Downregulation of HDA1 mRNA expression in Cryptococcus neoformans H99 at 2 ug/ml measured after 24 hrs by qRT-PCR analysis; format: functional; details: dose 2.0 µg/ml
In short: (§2)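 Exponentially growing C. neoformans H99 inoculated into 50 mL YPD with compound and incubated 35 °C for 24 h. Cells ground in liquid nitrogen before total RNA isolation, then reverse transcription and real-time RT-qPCR. Means ± SD of three independent assays.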

Cryptococcus neoformans [4] = test: Downregulation of HOS3 mRNA expression in Cryptococcus neoformans H99 at 2 ug/ml measured after 24 hrs by qRT-PCR analysis; format: functional; details: dose 2.0 µg/ml
In short: as §2

Candida tropicalis [5] = test: Inhibition of CYP51 in Candida tropicalis 5008 assessed as eburicol level at 4 ug/ml by GC-MS analysis; set-up: scale not given: the % may be the effect or the level left; details: dose 4.0 µg/ml
Candida albicans [6] = test: microbe, parasite or virus in culture; format: functional; details: 0304103
Cryptococcus neoformans [7] = test: Downregulation of HOS2 mRNA expression in Cryptococcus neoformans H99 at 2 ug/ml measured after 24 hrs by qRT-PCR analysis; format: functional; details: dose 2.0 µg/ml
In short: as §2

Candida albicans [8] = test: microbe, parasite or virus in culture; format: functional; details: 4108
[9] = Inhibition of HDAC in Candida tropicalis 5008 using Boc-Lys(Ac)-AMC as substrate preincubated with protoplast for 12 hrs followed by incubation with substrate for 6 hrs by fluorimetric assay
In short: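 Whole-cell assay on C. tropicalis 5008, 100 mg wet weight of exponential-phase cells. Cell wall removed with snailase to give protoplasts, which were dispersed in PBS. Protoplasts incubated with compound at 35 °C for 12 h. Boc-Lys(Ac)-AMC then added to a final 30 µM and incubated 37 °C for 6 h. Stop solution added, 37 °C for 2 h. Fluorescence read at Ex 360/Em 460 nm and converted to HDAC inhibition rate.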

HUVEC = test: Cytotoxicity against human HUVEC assessed as reduction in cell viability; format: cell-based
Cryptococcus neoformans [10] = test: Downregulation of CLR61 mRNA expression in Cryptococcus neoformans H99 at 2 ug/ml measured after 24 hrs by qRT-PCR analysis; format: functional; details: dose 2.0 µg/ml
In short: as §2

Candida tropicalis [11] = test: Antifungal activity against fluconazole-resistant Candida tropicalis 5008 assessed as inhibition of cell proliferation at 32 ug/ml measured for 48 hrs by time growth curve assay; format: functional, organism-based; details: dose 32.0 µg/ml
In short: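 Exponential-phase cells from YEPD resuspended in 3 mL fresh RPMI 1640 at 1 × 10⁵ cells/mL (C. tropicalis 5008) or 1 × 10⁶ cells/mL (C. neoformans H99). Compound at several concentrations; cultures shaken at 240 rpm, 30 °C. Growth read as OD₆₃₀ at 0, 6, 12, 24, 36 and 48 h. Done in triplicate.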

Candida tropicalis [12] = test: Antifungal activity against Candida tropicalis 5008 assessed as inhibition of fungal filamentation by measuring reduction in hyphae formation at 1 ug/ml incubated for 7 hrs by cell inverted imaging microscopic analysis; format: functional, organism-based; details: dose 1.0 µg/ml
In short: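 C. tropicalis 5008 from exponential YEPD culture diluted in spider medium to 1 × 10⁵ CFU/mL. Compound added at several concentrations, with fluconazole as positive drug. Incubated 37 °C for 7 h, then morphology compared with the no-drug group by live-cell inverted microscopy.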

[13] = Inhibition of HDAC in Cryptococcus neoformans H99 using Boc-Lys(Ac)-AMC as substrate preincubated with protoplast for 12 hrs followed by incubation with substrate for 6 hrs by fluorimetric assay
Cryptococcus neoformans [14] = test: Inhibition of CYP51 in Cryptococcus neoformans H99 assessed as ergosterol level at 4 ug/ml by GC-MS analysis (reference value: 60.18%); set-up: scale not given: the % may be the effect or the level left; details: dose 4.0 µg/ml
Candida tropicalis [15] = test: Downregulation of CDR1 mRNA expression in Candida tropicalis 5008 at 4 ug/ml measured after 24 hrs by qRT-PCR analysis; format: functional; details: dose 4.0 µg/ml
In short: (§3)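 Exponential-phase C. tropicalis 5008 inoculated into 10 mL YPD with compound at several concentrations, DMSO as blank control. Incubated 35 °C for 24 h. Total RNA isolated on columns and reverse-transcribed. Real-time RT-PCR with ACT1 as internal control. Mean of 3 independent assays ± SD.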

Candida tropicalis [16] = test: microbe, parasite or virus in culture; format: functional; details: 5008, time 48 hrs
Cryptococcus neoformans [17] = test: Inhibition of biofilm formation in Cryptococcus neoformans H99 at 64 ug/ml incubated for 24 hrs by XTT reduction assay; format: functional
In short: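 C. tropicalis 5008 or C. neoformans H99 from exponential YEPD culture diluted in RPMI 1640 to 1 × 10⁶ CFU/mL. Adhesion at 37 °C for 1.5 h. Results given as percent inhibition versus untreated wells. Three independent experiments, mean ± SD, t-test.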

Cryptococcus neoformans [18] = test: Inhibition of CYP51 in Cryptococcus neoformans H99 assessed as eburicol level at 4 ug/ml by GC-MS analysis (reference value: 39.82%); set-up: scale not given: the % may be the effect or the level left; details: dose 4.0 µg/ml
Candida albicans [19] = test: Antifungal activity against fluconazole-sensitive Candida albicans 9770 assessed as inhibition of fungal growth; format: functional
Cryptococcus neoformans [20] = test: Downregulation of CAP60 gene expression in Cryptococcus neoformans H99 at 2 ug/ml measured after 24 hrs by qRT-PCR analysis; format: functional; details: dose 2.0 µg/ml
In short: as §2

Candida tropicalis [21] = test: Downregulation of ERG11 mRNA expression in Candida tropicalis 5008 at 4 ug/ml measured after 24 hrs by qRT-PCR analysis; format: functional; details: dose 4.0 µg/ml
In short: as §3

Candida tropicalis [22] = test: Inhibition of CYP51 in Candida tropicalis 5008 assessed as ergosterol level at 4 ug/ml by GC-MS analysis (reference value: 84.91%); set-up: scale not given: the % may be the effect or the level left; details: dose 4.0 µg/ml
Cryptococcus neoformans [23] = test: Antifungal activity against Cryptococcus neoformans H99 infected in ICR mouse model assessed as reduction in fungal burden in brain at 20 mg/kg, po administered once a day for 5 days; format: functional, organism-based; details: time 5.0 day
In short: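 Immunosuppression by intraperitoneal cyclophosphamide 24 h before infection. Infected on day 0 by intravenous 2 × 10⁵ CFU C. neoformans H99. Oral treatment once daily for 5 consecutive days, starting 24 h post infection; saline group as blank. Brains taken on day 6 and homogenized, dilutions plated on SDA at 35 °C for 48 h. Colonies counted for burden; groups compared by ANOVA.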

Candida albicans [24] = test: Antifungal activity against fluconazole-sensitive Candida albicans 10061 assessed as inhibition of fungal growth; format: functional
Cryptococcus neoformans [25] = test: Inhibition of CYP51 in Cryptococcus neoformans H99 assessed as lanosterol level at 4 ug/ml by GC-MS analysis; set-up: scale not given: the % may be the effect or the level left; details: dose 4.0 µg/ml
Cryptococcus neoformans [26] = test: Downregulation of CAP10 gene expression in Cryptococcus neoformans H99 at 2 ug/ml measured after 24 hrs by qRT-PCR analysis; format: functional; details: dose 2.0 µg/ml
In short: as §1

Cryptococcus neoformans [27] = test: microbe, parasite or virus in culture; format: functional; details: H99, time 72 hrs

SMILES: O=C(CCCCCCCOc1ccc(CN2CCN(CC(O)(Cn3cncn3)c3ccc(F)cc3F)CC2)cc1)NO (stereo not drawn)
- MIC80 (Candida albicans [1]): 1 µg/mL (≈ 1.7 µM)
- inhibition (Cryptococcus neoformans [2]): inactive
- inhibition (Cryptococcus neoformans [3]): Active
- inhibition (Cryptococcus neoformans [4]): Active
- Activity (Candida tropicalis [5]): 69.3%
- MIC80 (Candida albicans [6]): 8 µg/mL (≈ 13.6 µM)
- inhibition (Cryptococcus neoformans [7]): Active
- MIC80 (Candida albicans [8]): 8 µg/mL (≈ 13.6 µM)
- IC50 [9]: 2380 nM
- IC50 (HUVEC): 5.9 µg/mL (≈ 10.1 µM)
- inhibition (Cryptococcus neoformans [10]): Active
- Activity (Candida tropicalis [11]): Active
- Activity (Candida tropicalis [12]): Active
- IC50 [13]: 12.6 µM
- Activity (Cryptococcus neoformans [14]): 19.1%
- inhibition (Candida tropicalis [15]): Active
- MIC80 (Candida tropicalis [16]): 0.5 µg/mL (≈ 0.852 µM)
- inhibition at 64 µg/mL (Cryptococcus neoformans [17]): 70%
- Activity (Cryptococcus neoformans [18]): 71.3%
- MIC80 (Candida albicans [19]): 16 µg/mL (≈ 27.3 µM)
- inhibition (Cryptococcus neoformans [20]): Active
- inhibition (Candida tropicalis [21]): Active
- Activity (Candida tropicalis [22]): 1.51%
- Activity (Cryptococcus neoformans [23]): Active
- MIC80 (Candida albicans [24]): 16 µg/mL (≈ 27.3 µM)
- Activity (Cryptococcus neoformans [25]): 9.59%
- inhibition (Cryptococcus neoformans [26]): Active
- MIC80 (Cryptococcus neoformans [27]): 0.5 µg/mL (≈ 0.852 µM)
